# In the library only some 1.5% were active in any assay of this set; here they are far more common.
# MITF TRPM1 HTS: activators of MITF-driven TRPM1 promoter activity in SK-MEL-5 cells | 300,000 tested, 0.75% active | activation, % at 12.5 µM | SK-MEL-5 TRPM1-promoter luciferase, 24 h; % of positive control, neutral wells = 0;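 active means mean activation of at least 80% with every replicate also reaching 80%; inconclusive means mean reaches 80% but some replicate falls short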;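 further: 0% = neutral control wells and 100% = parthenolide positive control wells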
# Cneo AK release: causes C. neoformans cell lysis; adenylate kinase release luminescence, 4 h; normalised: neutral wells 0, clomiphene wells 100; lysis activity, % at 15 µM; 360,000 tested, 0.2% active; AID 651654;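 active means mean lysis activity across replicates of at least 80%, whatever share of replicates individually reach that level; inactive means mean lysis activity below 80%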
#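 read-out = cell lysis signal | test system = log-phase Cryptococcus neoformans yeast cells | input = cells at 5 × 10^6 per mL | medium = fresh YPD growth medium | signal = luminescent adenylate kinase detection reagent | timing = 4 h at 37 °C static, read 1 h later | dosing = single dose | controls = Clomiphene as positive lysis control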
# PGC1a acetyl inh: modulators of PGC1a acetylation; inhibition, % at 15.6 µM; AID 651687; U2OS PGC1a acetylation, AlphaScreen anti-acetyl-lysine; with virally co-expressed GCN5 acetyltransferase; 350,000 tested, 0.17% active;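 active means every replicate shows inhibition of at least 40%; inconclusive means mean inhibition at least 40% but some replicate below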;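 further: 0% = neutral control wells and 100% = positive control wells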
# Wnt act: activates Wnt/beta-catenin signaling in a reporter cell assay; activator, plate reader; activation, % at 9.35 µM; 300,000 tested, 1.2% active; AID 743398; in the data active means activation above about 30%, passing the limit was not always enough; inconclusive means no clear call, values can overlap the other calls;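 further: 0% = neutral control wells and 100% = positive control wells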
# An asterisk follows results filed as active; ? = inconclusive; / = no result given; ! = not active in a repeat.
SMILES,MITF TRPM1 HTS,Cneo AK release,PGC1a acetyl inh,Wnt act
COc1ccc(-c2cc3cc4c(cc3cn2)OCO4)cc1,22,-1,5,37*
Cc1ccc(-c2nc3ccc([N+](=O)[O-])cc3[nH]2)cc1,13,/,-9,19
Cc1noc(C)c1NC(=O)Nc1ccc2c(c1)C(=O)N([C@H](C)CO)C[C@H](C)[C@@H](CN(C)Cc1ccccc1)OCCCC[C@H](C)O2,/,14,7,/
O=C(NCCc1ccccc1)Nc1ccc2c(c1)OCO2,34,/,/,13
O=C(O)c1cc(-c2ccc(/C=C3\NC(=O)N(c4ccccc4)C3=O)o2)ccc1Cl,-1,3,-5,9
CC(=O)c1cnc2c(-c3ccccc3)cnn2c1C,27,-3,-8,/
COc1cccc(-c2ccc([C@@H]3[C@@H](CO)N4C(=O)CN(C(=O)C5CC5)C[C@H]34)cc2)c1,/,/,8,/
CCOC(=O)C1=NN(c2ccc(Cl)cc2)C(=O)C1,145*,/,-1,65*
O=C(Nc1cccnc1Cl)c1noc2c1CCc1ccccc1-2,70,/,/,37*
O=C(Nc1ccc(Cl)cc1)OCc1ccccn1,/,-3,-13,54*
COC(=O)C1C(=O)c2c([nH]c(C(=O)OC3CCCC3C)c2C)CC1C (configuration not stated),99*,-3,/,26
O=C(CC1SC(=O)N(c2ccccc2)C1=O)Nc1ccccc1 (configuration not stated),-2,/,/,/
C[C@@H]1CN([C@@H](C)CO)C(=O)c2cc(C#CC3CC3)cnc2O[C@@H]1CN(C)C(=O)c1ccncc1,/,/,0,/
COc1ccc(-c2coc3cc(OC)ccc3c2=O)cc1,46,-9,8,1
O=C(/C=C/c1ccco1)Oc1ccc(C(=S)N2CCOCC2)cc1,1,/,-4,84*
Cc1cc(C)n(-c2cc(C(C)(C)C)nc3c(-c4ccccc4)cnn23)n1,121*,/,/,56*
Cc1ccc(SCc2cn3ccccc3n2)cc1,96*,1,/,33*
CCCNC(=O)N1C[C@@H](O)COC[C@@H]2O[C@@H](CC(=O)N3CCN(C)CC3)CC[C@H]21,/,59,4,/
COc1ccc(CNC(=O)C(c2ccncc2)N(C(=O)Cc2cccs2)c2ccccc2)cc1 (configuration not stated),-19,/,/,3
CCCCn1c(-c2ccco2)n[nH]c1=S,-5,/,/,-6
O=C(Cc1ccccc1F)Nc1nc(-c2ccc(F)c(F)c2)cs1,83*,1,-48,9
N/C(=N\OC(=O)c1cccs1)c1ccccc1,19,-3,-3,14
COc1ccc(-c2coc3cc(OC4OC(CO)C(O)C(O)C4O)ccc3c2=O)cc1 (configuration not stated),71,-5,-6,41*
CC=Cc1ccc2n(c1=O)C[C@H]1[C@H](CO)[C@@H](C(=O)N3CCCCC3)N(Cc3ccccc3)[C@@H]21 (mixture of isomers),/,2,-6,/
Cc1ccc(C(=O)Nc2ccc(S(=O)(=O)N3CCOCC3)cc2)cc1Br,/,0,4,41*
SMILES,MITF TRPM1 HTS,Cneo AK release,PGC1a acetyl inh,Wnt act
COc1cccc(-c2cc(C(=O)Nc3cccnc3Cl)no2)c1,59,-1,0,16
O=C(Nc1ccn(Cc2ccc(Cl)cc2)n1)c1ccccc1,?,-2,-1,35*
Cc1[nH]n(-c2cccc(Cl)c2)c(=O)c1C=NCC(C)C,111*,/,-1,3
CC1CCC(NC(=O)c2cc3c(s2)CCCC3)CC1 (configuration not stated),100*,1,/,?
C[C@H]1CN([C@@H](C)CO)C(=O)c2cccc(N(C)C)c2O[C@@H]1CN(C)Cc1ccc2c(c1)OCO2,/,7,-2,/
CNC[C@@H]1Oc2cc(C#CCOC)ccc2S(=O)(=O)N([C@H](C)CO)C[C@H]1C,/,/,9,/
COc1ccc(NC(=O)COc2ccc(C)nc2[N+](=O)[O-])cc1S(N)(=O)=O,-6,-1,0,-1
Nc1ncccc1OCc1ccc(Br)cc1,102*,/,10,6
c1ccc(-c2cc3cc4c(cc3cn2)OCO4)cc1,27,-10,/,63*
N/C(=N\OC(=O)c1ccccc1)c1ccn[nH]1,19,-11,/,49*
O=C(Nc1ccc2c(c1)OCCO2)c1c(F)cccc1F,102*,0,1,21
O=C(c1ccc(-c2ccc(Cl)cc2Cl)o1)N1CCOCC1,147*,/,-1,54*
CN(C)CCCN(C(=O)c1cc2cc([N+](=O)[O-])ccc2s1)c1nc2cc3c(cc2s1)OCCO3,-87,10,54*,-18
Cc1cccc(/C=C(\c2nc3ccccc3[nH]2)S(=O)(=O)c2ccccc2)c1,-85,/,8,41*
COc1c(OC(C)=O)ccc(/C=C/c2ccc3cccc(OC)c3n2)c1[N+](=O)[O-],17,/,/,32*
COc1ccc(NC(=O)c2ccc3nccnc3c2)cc1,71,/,-3,11
COc1ccc(-c2cnc3c(c2)C(=O)N([C@@H](C)CO)C[C@@H](C)[C@@H](CN(C)C(=O)C2CC2)O3)cc1,/,/,-8,/
COCC#Cc1cnc2c(c1)C(=O)N([C@H](C)CO)C[C@@H](C)[C@@H](CN(C)S(=O)(=O)c1cn(C)cn1)O2,/,3,-6,/
CCOc1ccc(C(=O)N(CC)CC(=O)Nc2ccc3c(c2)OCCO3)cc1OCC,3,5,-8,-2
O=C(C1CCCCC1)N1CC2(C1)[C@H](c1ccccc1)[C@H](CO)N2Cc1ccc(Cl)cc1,/,/,-5,/
CCO[C@@H]1OC(C(=O)Nc2ccccc2)=C[C@H](c2coc3ccccc3c2=O)[C@H]1CCCO,32,102*!,3,-1
CN(Cc1ccccc1)S(=O)(=O)c1ccc(Cl)c(C(=O)NCCCN2CCOCC2)c1,-3,1,-4,57*
S=C1NC2=C(CCCC2=C2SCCCS2)C(c2ccccc2)N1 (configuration not stated),-3,/,12,-3
Cc1cc(Br)ccc1OCc1nc(-c2cccnc2)no1,/,0,-6,38*
N#C/C(=C\c1cccs1)C(=O)Nc1nccs1,?,/,11,56*
SMILES,MITF TRPM1 HTS,Cneo AK release,PGC1a acetyl inh,Wnt act
COC(=O)c1ccc(CSc2nnc(NC(=O)C3CC(=O)N(Cc4ccc(C)cc4)C3)s2)cc1 (configuration not stated),-19,-1,-7,-3
N#C/C(=C\c1ccccc1O)C(=O)Nc1cccnc1,94*,-3,-1,36*
CO[C@@H]1CN(C)C(=O)c2ccc(NC(=O)c3ccccc3F)cc2OC[C@H](C)N(CC2CCOCC2)C[C@@H]1C,/,-16,-5,/
Cc1noc(C)c1NC(=O)Nc1ccc2c(c1)CC(=O)N([C@@H](C)CO)C[C@@H](C)[C@H](CN(C)S(=O)(=O)c1ccccc1)O2,/,2,10,/
C#Cc1cccc(NC(=O)c2ccc(Cl)cc2Cl)c1,94*,2,/,22
COc1ccc(C[C@@H]2OC3(C=CC(=O)C=C3)O[C@H]2Cc2ccc(OC)cc2)cc1,-100,/,90*,/
COc1ccc2oc(=O)c(-c3nc4ccccc4o3)cc2c1,43,/,/,103*
CCOc1cc(/C=C2\CN(C)C/C(=C\c3ccc(O)c(OCC)c3)C2=O)ccc1O,-102,-1,53*,-20
O=C(Nc1ccc(Br)cc1F)c1ccc2nsnc2c1,129*,-3,4,21
N/C(=N\OC(=O)COc1ccc(Cl)cc1Cl)c1cccnc1,142*,-2,-1,30
CCOC(=O)N/N=C\c1ccccc1OC/C=C/c1ccccc1,49,-2,/,42*
CC[C@H](C)C1OC(=O)[C@@H](C)[C@@H](CC)NC(=O)[C@H](C)N(C)C(=O)C(C)(C)C(=O)C(C)NC(=O)[C@H](Cc2ccc(OC)cc2)N(C)C(=O)[C@H](C(C)C)N(C)C(=O)CNC(=O)[C@H](CC(C)C)N(C)C(=O)CNC1=O (some centres not stated),/,-13,74*,/
